Source: ChEMBL document CHEMBL2417550, “Inhibition of the Escherichia coli 6-oxopurine phosphoribosyltransferases by nucleoside phosphonates: potential for new antibacterial agents” (J Med Chem, 2013)
In brackets after ≈: the same amount, converted by molar mass. Activity calls are given as the source filed them. The calls are words filed in the database; no cut-off is given here.

What was measured:
A549 = assay: Cytotoxicity against human A549 cells after 4 days by coulter counter analysis; assay type: cell-based; conditions: A549, 96 h
[1] = test system: Mycobacterium tuberculosis; assay: Antimycobacterial activity against Mycobacterium tuberculosis H37Ra ATCC 25177 after 5 days by resazurin reduction assay; assay type: functional, organism-based; conditions: H37Ra ATCC 25177, 120 h
How it was run: (§1)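 M. tuberculosis H37Ra grown at 37 °C in 7H9 with OADC, 0.5% glycerol, 0.05% Tween-80 for about 14 days to mid-exponential phase (OD600 0.4−0.8). Diluted to OD600 0.001 (about 2 × 10^4 CFU/ml) in 7H9S with 0.5% DMSO and exposed to serially diluted compounds. Incubated 5 days at 37 °C, then resazurin added. Fluorescence (ex 530/em 580 nm) read 30 h later. Signal normalised to no-inhibitor and no-bacteria controls to give IC50.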

[2] = test system: Mycobacterium tuberculosis; assay: Antimycobacterial activity against Mycobacterium tuberculosis H37Ra ATCC 25177 at >= 250 uM after 5 days by resazurin reduction assay; assay type: functional, organism-based; how it was run: as §1
[3] = Selectivity index, ratio of EC50 for human A549 cells to MIC50 for Mycobacterium tuberculosis H37Ra ATCC 25177; assay type: functional
Escherichia coli [4] = assay: Competitive inhibition of Escherichia coli XGPRT expressed in Escherichia coli SPhi606 using guanine as substrate by spectrophotometric analysis in presence of PRib-PP
How it was run: (§2)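 Enzymes (wild-type XGPRT, HPRT, and the XGPRT mutant lacking six flexible-loop residues) were expressed in E. coli SΦ606, purified to homogeneity and stored at −70 °C in 0.1 M Tris-HCl, 10 mM MgCl2, 1 mM DTT, pH 7.4. Ki was determined spectrophotometrically. Fixed base was 60 μM: guanine for XGPRT, hypoxanthine for HPRT. PRib-PP was varied from 14 to 1000 μM, and inhibitor from 0.1 to 140 μM.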

[5] = Inhibition of Escherichia coli recombinant XGPRT mutant expressed in Escherichia coli SPhi606 using guanine as substrate by spectrophotometric analysis; how it was run: as §2
[6] = Inhibition of Escherichia coli XGPRT expressed in Escherichia coli SPhi606 using guanine as substrate by spectrophotometric analysis; how it was run: as §2
Escherichia coli [7] = assay: (§3) Non-competitive inhibition of Escherichia coli HPRT expressed in Escherichia coli SPhi606 using hypoxanthine as substrate by spectrophotometric analysis in presence of PRib-PP; how it was run: as §2
[8] = Inhibition of Escherichia coli HPRT expressed in Escherichia coli SPhi606 using hypoxanthine as substrate by spectrophotometric analysis; how it was run: as §2
[9] = Binding affinity to Escherichia coli XGPRT
[10] = as §3; how it was run: as §2
[11] = Competitive inhibition of Escherichia coli XGPRT expressed in Escherichia coli SPhi606 using guanine as substrate by spectrophotometric analysis in presence of pyrophosphate
How it was run: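 Ki was determined spectrophotometrically on purified XGPRT expressed in E. coli SΦ606, with guanine fixed at 60 μM. PRib-PP was varied from 14 to 1000 μM, and inhibitor from 0.1 to 140 μM. Pyrophosphate (33 μM) was added to the assay mixture along with the inhibitor.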

Row | Compound | Ki [5] [µM] | Ki [6] [µM] | Ki [8] [µM] | other results
1 | CCOC(=O)[C@H](Cc1ccccc1)NP(=O)(COCC(COCP(=O)(N[C@@H](Cc1ccccc1)C(=O)OCC)N[C@@H](Cc1ccccc1)C(=O)OCC)Cn1cnc2c(=O)[nH]c(N)nc21)N[C@@H](Cc1ccccc1)C(=O)OCC | – | – | – | EC50 (A549): > 300 µM; IC50 [1]: 5 µM; MIC99 [1]: 20 µM (≈ 22.6 µg/mL)
2 | Nc1nc2c(ncn2[C@H]2CCN(C(=O)CP(=O)(O)O)C2)c(=O)[nH]1 | 3 | 0.23 | – | Activity [2]: inactive; Selectivity Index [3]: >=17; inhibition (Escherichia coli [4]): Active
3 | Nc1nc2c(ncn2[C@@H]2CN(C(=O)CP(=O)(O)O)C[C@@H]2O)c(=O)[nH]1 | > 250 | > 250 | – | –
4 | O=c1[nH]cnc2c1ncn2C(COCP(=O)(O)O)COCP(=O)(O)O | – | 73 | – | –
5 | CC(C)(C)C(=O)SCCOP(=O)(CC(=O)N1CC[C@H](n2cnc3c(=O)[nH]c(N)nc32)C1)OCCSC(=O)C(C)(C)C | – | – | – | EC50 (A549): > 300 µM; IC50 [1]: 5 µM; MIC99 [1]: 20 µM (≈ 12.6 µg/mL)
6 | CCOC(=O)[C@H](Cc1ccccc1)NP(=O)(CCOCC(Cn1cnc2c(=O)[nH]c(N)nc21)OCCP(=O)(N[C@@H](Cc1ccccc1)C(=O)OCC)N[C@@H](Cc1ccccc1)C(=O)OCC)N[C@@H](Cc1ccccc1)C(=O)OCC (some centres undefined) | – | – | – | EC50 (A549): 100 µM; IC50 [1]: 5 µM; MIC99 [1]: 20 µM (≈ 22.8 µg/mL)
7 | Nc1nc2c(ncn2CC(COCCP(=O)(O)O)OCCP(=O)(O)O)c(=O)[nH]1 (centres undefined) | – | 0.11 | – | Activity [2]: inactive; Selectivity Index [3]: >=17
8 | CCOC(=O)[C@H](Cc1ccccc1)NP(=O)(COCC(COCP(=O)(N[C@@H](Cc1ccccc1)C(=O)OCC)N[C@@H](Cc1ccccc1)C(=O)OCC)Cn1cnc2c(=O)[nH]cnc21)N[C@@H](Cc1ccccc1)C(=O)OCC | – | – | – | EC50 (A549): 100 µM; IC50 [1]: 5 µM; MIC99 [1]: 20 µM (≈ 22.3 µg/mL)
9 | Nc1nc2c(ncn2CC(COCP(=O)(O)O)COCP(=O)(O)O)c(=O)[nH]1 | 0.24 | 0.01 | – | Activity [2]: inactive; Selectivity Index [3]: >=17
10 | Nc1nc2c(ncn2C(COCP(=O)(O)O)COCP(=O)(O)O)c(=O)[nH]1 | 16 | 3 | – | –
11 | Nc1nc2c(ncn2[C@@H]2CN(C(=O)CP(=O)(O)O)C[C@H]2OC(=O)CP(=O)(O)O)c(=O)[nH]1 | 2.6 | 0.4 | – | inhibition (Escherichia coli [4]): Active
12 | O=c1[nH]cnc2c1ncn2CC(O)COCP(=O)(O)O (centres undefined) | > 200 | 16 | 73 | inhibition (Escherichia coli [7]): Active
13 | O=c1[nH]cnc2c1ncn2CCOCCP(=O)(O)O | 46 | 1.5 | 17 | –
14 | Nc1nc2c(ncn2[C@@H]2O[C@H](COP(=O)(O)O)[C@@H](O)[C@H]2O)c(=O)[nH]1 | 120 | – | 526 | Ki [9]: 4.5 µM
15 | Nc1nc2c(ncn2CC(O)COCP(=O)(O)O)c(=O)[nH]1 (centres undefined) | ≥ 3 | – | > 700 | Ki [10]: 35 µM; Ki [11]: 0.32 µM
16 | Nc1nc2c(ncn2CCOCCP(=O)(O)O)c(=O)[nH]1 | 11 | 0.7 | – | –
17 | Nc1nc2c(ncn2C(COCP(=O)(O)O)C(O)COCP(=O)(O)O)c(=O)[nH]1 (centres undefined) | 14 | 21 | – | –
18 | O=c1[nH]cnc2c1ncn2CC(COCP(=O)(O)O)COCP(=O)(O)O | – | – | 0.8 | Activity [2]: inactive; Selectivity Index [3]: 4
19 | O=C(CP(=O)(O)O)N1CC[C@@H](n2cnc3c(=O)[nH]cnc32)C1 | > 200 | > 200 | 35 | –
20 | Nc1nc2c(ncn2[C@H]2CN(C(=O)CP(=O)(O)O)C[C@H]2O)c(=O)[nH]1 | 3 | 2.2 | – | inhibition (Escherichia coli [4]): Active
